Drawing on PubChem BioAssay AID493091 (Sanford-Burnham Center for Chemical Genomics, 2011), this text covers inhibition for 61 compounds.

Usually inhibition stands for the relative decrease from the control value, in per cent.

Structures are written as SMILES. Hit rate of the full screen: of about 340,000 compounds, about 3,000 (0.88%) were called active. For the sample, actives were picked, then their nearest neighbours and some compounds at random. Values without a mark were called inactive.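 The calls were made as follows: active = inhibition above about 50% at 20 µM (limit read from the data); inactive = the rest.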

Sequence of Carboxy-terminal domain RNA polymerase II polypeptide A small phosphatase 1 (Homo sapiens) (Q9GZU7 76-261 limits assumed): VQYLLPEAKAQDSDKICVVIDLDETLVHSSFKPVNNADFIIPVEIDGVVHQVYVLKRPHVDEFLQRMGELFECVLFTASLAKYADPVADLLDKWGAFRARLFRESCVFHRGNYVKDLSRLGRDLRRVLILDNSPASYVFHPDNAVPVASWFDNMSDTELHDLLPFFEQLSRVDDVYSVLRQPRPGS

This test has as its target Carboxy-terminal domain RNA polymerase II polypeptide A small phosphatase 1 (Homo sapiens) (UniProt Q9GZU7). Nature of the test: Scp-1 phosphatase inhibitors, primary screen, biochemical, colorimetric, uHTS (AID 493091).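 Also: plate controls were DMSO wells with enzyme for no effect and wells lacking enzyme for full effect.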 Particulars: Recombinant Scp1, phosphopeptide, malachite green phosphate absorbance; at 20 µM; stronger effect = higher value. The essentials: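 Times: enzyme reaction 45 min at room temperature, colour 5 min, stabilisation 30 min. Material: SCP-1 catalytic fragment, aa 76-261. Medium: Acidic Tris acetate buffer with magnesium and detergent. Signal: colorimetric free-phosphate detection, absorbance 630 nm. Read-out basis: % inhibition of SCP-1 phosphate liberation. Reagent: Phosphorylated 17-residue peptide substrate.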
For the compound `CCOC(=O)c1cnn(Cc2ccccc2Cl)c1N`, the inhibition is -4.87%.
For `COc1ccc(Cc2nnc(NS(=O)(=O)Cc3ccccc3)s2)cc1` the value was -2.23%; for `COc1ccc(Cl)cc1NC(=O)CCS(=O)(=O)c1ccc(Br)cc1`, 94.5% (active).
For `COc1ccc(S(=O)(=O)N2CCC(C(=O)N3CCCC3)CC2)cc1C` the value was -3.35%.
For `COC(=O)c1cccc(NC(=O)c2cccc(N3C(=O)CCC3=O)c2)c1` the value was -7.64%.
Regarding `COc1ccccc1N(C)C(=O)c1cc(S(=O)(=O)N2CCc3ccccc32)cn1C`, the inhibition is -4.84%.
Turning to `CCCC(C(=O)N1CCOCC1)N1C(=O)C2C3C=CC(C3)C2C1=O` (stereo unspecified), the inhibition was 1.46%.
In the case of `C=CCc1cccc(/C=N/NC(=O)COc2ccc(-n3cnnn3)cc2)c1O`, the inhibition is -8.78%.
On to `Cc1cccc(NC(=O)c2cc(N3C(=O)CCC3=O)ccc2Cl)n1`, for which the inhibition is -6.1%.
For the compound `COc1cccc(NC(=O)CN(C)C(=O)/C=C/c2cc(OC)ccc2OC)c1`, the inhibition is -9.57%.
Take `CCOC(=O)c1cnc(SCC(=O)NCc2ccco2)nc1N`: the inhibition is -2.2%.
With `O=C(CCn1ccc([N+](=O)[O-])n1)Nc1nccs1`, the inhibition is -5.19%.
For `CCOC(=O)Cc1cc(=O)[nH]c(/N=C(\N)Nc2ccc(OC)cc2)n1` the value was -0.71%; for `Cc1ccc(Cc2nnc(SCC(=O)Nc3ccccc3C)[nH]c2=O)cc1`, 16.3%; for `COc1cccc2sc(N(CCCN(C)C)C(=O)C(c3ccccc3)c3ccccc3)nc12`, 59.4% (active).
Turning to `CN(c1ccccc1)S(=O)(=O)c1ccc(Cl)c(C(=O)OCC(=O)NCc2ccco2)c1`, the inhibition is 81.1% (active).
For `Cc1nn(CCOc2ccc(Br)cc2)c(C)c1[N+](=O)[O-]` the value was -14.1%.
For `O=C(Cc1ccc(Br)cc1)NCCc1ccccc1`, the inhibition is -9.76%.
Take `CC1CCN(C(=O)Cn2nnnc2CN2CCOCC2)CC1`: the inhibition was -6.52%.
For `O=C(N/C(=C\c1ccc(F)cc1)C(=O)N1CCCCCC1)c1ccccc1`, the inhibition was -0.73%.
For `N#CC1=C(SCc2ccccc2)NC(=O)C(C#N)C12CCCC2` (stereo unspecified) the value was 68.9% (active); for `CC(C)OC(=O)CN1CCN(c2ccc(Cl)cc2)CC1`, 4.48%.
For the compound `Cc1c(Cl)cnc(NC(=O)COC(=O)c2ccc(S(=O)(=O)NCc3ccco3)cc2)c1Cl`, the inhibition was 61.6% (active).
For `N#C/C=C/N1CCN(Cc2ccc3c(c2)OCO3)CC1` the value was -12.3%; for `COc1ccc(CCNC(=O)COC(=O)c2cnc(Cl)c(Cl)c2)cc1`, -7.74%; for `c1ccc(C(c2ccccc2)N2CCN(Cc3nnnn3C3CCCCC3)CC2)cc1`, 5.01%.
In the case of `c1ccc(CSc2nnc(-c3ccco3)c(-c3ccco3)n2)cc1`, the inhibition was 79.2% (active).
For `COc1cc(/C=C/C2=CC(C)(C)NC(=S)N2)cc(OC)c1OC`, the inhibition was 83.9% (active).
For `COc1ccccc1C(C)NC(=O)Cc1ccsc1` (stereo unspecified) the value was 1.45%; for `O=[N+]([O-])c1cc(S(=O)(=O)Nc2cccc(Cl)c2)ccc1N=Nc1c(O)[nH]c2ccccc12`, 52.2% (active); for `CC1(C)CC(=O)C2=C(C1)NCN(CCCN1CCOCC1)C2`, -1.79%.
For `O=C(CCC1CCCN(C(=O)c2ccc(F)c(F)c2)C1)N1CCN(c2ccccn2)CC1` (stereo unspecified) the value was -8.35%.
Take `Cc1ccc2c(c1)C(c1ccccc1)N(C(=O)c1ccc(S(=O)(=O)N3CCOCC3)cc1)CC(=O)N2` (stereo unspecified): the inhibition is -1%.
Turning to `COc1ccc(Cl)cc1C=CC=Nc1ccc(S(N)(=O)=O)cc1`, the inhibition is -0.31%.
For the compound `Cc1ccccc1C1CC(c2cccs2)=NN1S(C)(=O)=O` (stereo unspecified), the inhibition is 4.93%.
In the case of `O=S(=O)(Nc1ccc(O)c2ccccc12)c1ccc(OC(F)(F)F)cc1`, the inhibition was -14.4%.
For `O=C(Nc1cccnc1)c1cc([N+](=O)[O-])ccc1Cl` the value was -5.04%; for `CCOc1cc(C2C(C(=O)OC(C)C)=C(C)NC3=C2C(=O)CCC3)cc([N+](=O)[O-])c1O` (stereo unspecified), -7.32%; for `Cn1c(N)c(C(=O)COC(=O)c2ccc3ccccc3c2)c(=O)n(C)c1=O`, 53% (active).
Turning to `COc1ccc(S(=O)(=O)N2CCN(C(=O)c3cc(C)oc3C)CC2)cc1`, the inhibition is -8.28%.
For `CCOc1ccc(S(=O)(=O)N/N=C(\C)c2ccc(Cl)c(Cl)c2Cl)cc1` the value was -6.85%; for `CCCCCN1CC(O)=C(c2ccccc2)C1=N`, -2.2%; for `Cc1ccc(N2C(=O)CC(Nc3cccc4ccccc34)C2=O)cc1` (stereo unspecified), -3.84%.
For `Cc1nnc(SCC2=C(C(=O)O)N3C(=O)C(NC(=O)Cn4nc(C)c(Cl)c4C)C3SC2)s1` (stereo unspecified) the value was 14.4%; for `Cc1cc(C)cc(N(CC(=O)NCC2CCCO2)S(=O)(=O)c2c(C)noc2C)c1` (stereo unspecified), -3.08%.
On to `Cc1cc(S(=O)(=O)N2CCOCC2)ccc1OCC(=O)N1CCOCC1`, for which the inhibition was 2.62%.
As to `CC(=O)N1Cc2ccccc2CC1C(=O)O` (stereo unspecified), the inhibition is 12.9%.
As to `NS(=O)(=O)c1cccc(NC(=O)CSc2nc3ccccc3n2-c2ccccc2)c1`, the inhibition is -22.7%.
For `CN(CCC1CCOCC1)Cc1cn[nH]c1-c1ccc(-c2ccccc2)cc1` the value was -1.75%; for `CC(C)(C)C1CCc2c(sc3nc(SCC(N)=O)nc(N)c23)C1` (stereo unspecified), 5.56%; for `O=C(COC(=O)c1cccnc1Cl)NC12CC3CC(CC(C3)C1)C2`, -2.71%.
For `C#CCOCCOCCOCCNc1nc(N2CCN(C(=O)CCCCCCCCCCNC(=O)[C@H]([C@@H](C)CC)n3cc(CCCCN=C(N)N)nn3)CC2)nc(N2CCN(C(=O)CCCCCCCCCCNC(=O)[C@H](CO)n3cc(CCCSC)nn3)CC2)n1` the value was 53% (active); for `CSc1nc(-c2ccco2)nn1C(=O)c1ccccc1Cl`, -10.4%.
On to `CC(C)(CNC(=O)CNC(=O)C1CCCCC1)N1CCOCC1`, for which the inhibition was -8.57%.
For `COc1ccc(/C(O)=C2/C(=O)C(=O)N(c3nc(C)c(C)s3)C2c2ccco2)cc1` (stereo unspecified) the value was -0.42%; for `C[C@H](NC(=O)c1nc[nH]c1C(=O)NCC(=O)OC(C)(C)C)C(=O)OCc1ccccc1`, -3.03%.
For `O=C(NN1C(=O)C2C3C=CC(O3)C2C1=O)c1ccccc1` (stereo unspecified) the value was 56% (active); for `CC(=O)c1sc2nc(SCC(=O)N3CCCCC3)[nH]c(=O)c2c1C`, 7.94%.
For `Cc1c(OC(C)C(=O)N[C@@H](Cc2ccccc2)C(=O)O)ccc2c3c(c(=O)oc12)CCCC3` (stereo partly specified) the value was 4.1%; for `CC(=O)c1cccc(NC(=O)c2cc(C)nn2-c2ccccc2)c1`, -21.8%; for `CC12CCC(C(=O)N3CCN(c4ncccn4)CC3)(c3nc4ccccc4nc31)C2(C)C` (stereo unspecified), -9.3%.
